Columns and labels:
Mus musculus [1] = assay: Toxicity in NOD/SCID mouse assessed as alanine aminotransferase level at 5 to 50 mg/kg, […] for 5 days; format: organism-based; set-up: dose 5-50 mg/kg, route oral; conditions: in vivo, po, 120 h
[2] = Cytotoxicity against HFF/tert2 after 72 hrs by XTT assay; set-up: species or system Homo sapiens
Method in brief: (§1)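 Cells grown at 37 °C, 5% CO2; HFF in DMEM with 10% FBS, PrEC in prostate epithelial growth medium. Adherent lines seeded overnight, suspension lines same day; compounds diluted from DMSO stocks into media at various final concentrations, 72 h exposure. XTT reagent added 4 h, absorbance 490 nm (reference 690 nm). Growth as % of vehicle; IC50 from sigmoidal dose-response fit; mean ± SEM, three independent experiments.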

MIA PaCa-2 = assay: Cytotoxicity against human MIAPaCa2 cells after 72 hrs by XTT assay; format: functional, cell-based; conditions: MIA PaCa-2, 72 h; method in brief: as §1
SR = assay: Growth inhibition of human SR cells by sulforhodamine B assay; format: functional
A498 = assay: Growth inhibition of human A498 cells by sulforhodamine B assay; format: functional
HL-60(TB) = assay: Growth inhibition of human HL-60(TB) cells by sulforhodamine B assay; format: functional
OVCAR-4 = assay: Growth inhibition of human OVCAR4 cells by sulforhodamine B assay; format: functional
Mus musculus [3] = assay: Toxicity in NOD/SCID mouse assessed as phosphorus level at 5 to 50 mg/kg, iv and po for 5 days; format: organism-based; set-up: dose 5-50 mg/kg, route oral; conditions: in vivo, 120 h
BT-549 = assay: Growth inhibition of human BT549 cells by sulforhodamine B assay; format: functional
SNB-19 = assay: Growth inhibition of human SNB19 cells by sulforhodamine B assay; format: functional
[4] = Cytotoxicity against human JeKo1 cells after 72 hrs by XTT assay; format: functional, cell-based; conditions: JeKo-1, 72 h; method in brief: as §1
Mus musculus [5] = assay: Toxicity in NOD/SCID mouse assessed as thrombocytopenia at 5 to 50 mg/kg, iv and po for 5 days; format: organism-based; set-up: dose 5-50 mg/kg, route oral; conditions: in vivo, 120 h
NCI/ADR-RES = assay: Growth inhibition of human NCI/ADR-RES cells by sulforhodamine B assay; format: functional
Mus musculus [6] = assay: Toxicity in NOD/SCID mouse assessed as sodium level at 5 to 50 mg/kg, […] for 5 days; format: organism-based; set-up: dose 5-50 mg/kg; conditions: in vivo, po, 120 h
[7] = Growth inhibition of human Hs 578T cells by sulforhodamine B assay; format: functional
[8] = Cytotoxicity against human BT-12 cells after 72 hrs by XTT assay; format: functional, cell-based; conditions: BT-12, 72 h; method in brief: as §1
DU-145 = assay: Growth inhibition of human DU145 cells by sulforhodamine B assay; format: functional
NCI-H460 = assay: Growth inhibition of human NCI-H460 cells by sulforhodamine B assay; format: functional
ACHN = assay: Growth inhibition of human ACHN cells by sulforhodamine B assay; format: functional
MCF7 = assay: Growth inhibition of human MCF7 cells by sulforhodamine B assay; format: functional
NCI-H322M = assay: Growth inhibition of human NCI-H322M cells by sulforhodamine B assay; format: functional
UACC-62 = assay: Growth inhibition of human UACC62 cells by sulforhodamine B assay; format: functional
OVCAR-3 = assay: Growth inhibition of human OVCAR-3 cells by sulforhodamine B assay; format: functional
COLO 205 = assay: Growth inhibition of human COLO205 cells by sulforhodamine B assay; format: functional
NCI-H522 = assay: Growth inhibition of human NCI-H522 cells by sulforhodamine B assay; format: functional
SW-620 = assay: Growth inhibition of human SW620 cells by sulforhodamine B assay; format: functional
RXF 393 = assay: Growth inhibition of human RXF393 cells by sulforhodamine B assay; format: functional
Mus musculus [9] = assay: Toxicity in NOD/SCID mouse assessed as anemia at 5 to 50 mg/kg, iv and po for 5 days; format: organism-based; set-up: dose 5-50 mg/kg, route oral; conditions: in vivo, 120 h
CAKI-1 = assay: Growth inhibition of human Caki1 cells by sulforhodamine B assay; format: functional
WiDr = assay: Cytotoxicity against human WiDr cells after 72 hrs by XTT assay; format: functional, cell-based; method in brief: as §1
[10] = Cytotoxicity against human Rh41 cells after 72 hrs by XTT assay; format: functional, cell-based; conditions: Rh41, 72 h; method in brief: as §1
[11] = Antitumor activity against human JeKo1 cells transplanted in NOD/SCID mouse assessed as tumor volume treated iv for 5 days relative to control; format: functional, JeKo-1
Method in brief: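 Female NOD/SCID mice bearing JeKo-1 tumors transplanted day 1; IV dosing from day 4, daily for five days, at 5, 10, 25 or 50 mg/kg in 3.0% DMSO/6.5% Tween 80/5% glucose, 4 per group. Volume = (length × width²)/2, measured thrice weekly; T/C = median treated tumor volume ÷ median control volume.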

[12] = Cytotoxicity against human NB-EBc1 cells after 72 hrs by XTT assay; format: functional, cell-based; conditions: NB-EBc1, 72 h; method in brief: as §1
[13] = Cytotoxicity against human Rh30 cells after 72 hrs by XTT assay; format: functional, cell-based; conditions: SJRH30, 72 h; method in brief: as §1
Mus musculus [14] = assay: Toxicity in NOD/SCID mouse assessed as total necropsies at 5 to 50 mg/kg, […] for 5 days; format: organism-based; set-up: dose 5-50 mg/kg; conditions: in vivo, po, 120 h
JVM-2 = assay: Cytotoxicity against human JVM2 cells after 72 hrs by XTT assay; format: functional, cell-based; conditions: JVM-2, 72 h; method in brief: as §1
[15] = Growth inhibition of human […] cells by sulforhodamine B assay; format: functional
M14 = assay: Growth inhibition of human M14 cells by sulforhodamine B assay; format: functional
[16] = read-out: Log10GI50 (converted)
[17] = read-out: Log10LC50 (converted)

For CC(/C=C/[C@@H]1C[C@]2(CO2)CC(C)(C)O1)=C\C[C@H]1CC[C@@H](NC(=O)/C=C\[C@H](C)OC(=O)C(C)C)CC1, the Activity (Mus musculus [1]) was “Non-toxic”, the IC50 [2] was 9.69 µM and the IC50 (MIA PaCa-2) was 1200 nM. For the same molecule, the GI50 (SR; [16]) was 58.9 nM, the CC50 (SR; [17]) was greater than 100 µM and the TGI (SR; read-out: Log10TGI (converted)) was 447 nM. It also gave a GI50 (A498; [16]) of 3.39 µM, a CC50 (A498; [17]) greater than 100 µM and a TGI (A498; read-out: Log10TGI (converted)) of 74.1 µM. It also gave a GI50 (HL-60(TB); [16]) of 129 nM, a CC50 (HL-60(TB); [17]) of 74.1 µM and a TGI (HL-60(TB); read-out: Log10TGI (converted)) of 525 nM. It also gave a GI50 (OVCAR-4; [16]) of 1510 nM, a CC50 (OVCAR-4; [17]) greater than 100 µM and a TGI (OVCAR-4; read-out: Log10TGI (converted)) greater than 100 µM. The Activity (Mus musculus [3]) was “Non-toxic”, the GI50 (BT-549; [16]) was 138 nM and the CC50 (BT-549; [17]) was greater than 100 µM. It also gave a TGI (BT-549; read-out: Log10TGI (converted)) of 776 nM, a GI50 (SNB-19; [16]) of 2000 nM and a CC50 (SNB-19; [17]) greater than 100 µM. For the same molecule, the TGI (SNB-19; read-out: Log10TGI (converted)) was greater than 100 µM, the IC50 [4] was 120 nM and the Activity (Mus musculus [5]) was “Non-toxic”. For the same molecule, the GI50 (NCI/ADR-RES; [16]) was 501 nM, the CC50 (NCI/ADR-RES; [17]) was greater than 100 µM and the TGI (NCI/ADR-RES; read-out: Log10TGI (converted)) was greater than 100 µM. The Activity (Mus musculus [6]) was “Non-toxic”, the GI50 [7, 16] was 309 nM and the CC50 [7, 17] was greater than 100 µM. The TGI ([7]; read-out: Log10TGI (converted)) was 45.7 µM, the IC50 [8] was 2790 nM and the GI50 (DU-145; [16]) was 550 nM. The CC50 (DU-145; [17]) was greater than 100 µM, the TGI (DU-145; read-out: Log10TGI (converted)) was greater than 100 µM and the GI50 (NCI-H460; [16]) was 501 nM. The CC50 (NCI-H460; [17]) was greater than 100 µM, the TGI (NCI-H460; read-out: Log10TGI (converted)) was greater than 100 µM and the GI50 (ACHN; [16]) was 537 nM. For the same molecule, the CC50 (ACHN; [17]) was greater than 100 µM, the TGI (ACHN; read-out: Log10TGI (converted)) was 75.9 µM and the GI50 (MCF7; [16]) was 25.1 nM. It also gave a CC50 (MCF7; [17]) greater than 100 µM, a TGI (MCF7; read-out: Log10TGI (converted)) of 13.8 µM and a GI50 (NCI-H322M; [16]) of 2000 nM. For the same molecule, the CC50 (NCI-H322M; [17]) was greater than 100 µM, the TGI (NCI-H322M; read-out: Log10TGI (converted)) was 22.4 µM and the GI50 (UACC-62; [16]) was 513 nM. For the same molecule, the CC50 (UACC-62; [17]) was 46.8 µM, the TGI (UACC-62; read-out: Log10TGI (converted)) was 4.68 µM and the GI50 (OVCAR-3; [16]) was 229 nM. The CC50 (OVCAR-3; [17]) was greater than 100 µM, the TGI (OVCAR-3; read-out: Log10TGI (converted)) was 3.47 µM and the GI50 (COLO 205; [16]) was 263 nM. For the same molecule, the CC50 (COLO 205; [17]) was greater than 100 µM, the TGI (COLO 205; read-out: Log10TGI (converted)) was 1120 nM and the GI50 (NCI-H522; [16]) was 316 nM. It also gave a CC50 (NCI-H522; [17]) of 5.37 µM, a TGI (NCI-H522; read-out: Log10TGI (converted)) greater than 100 µM and a GI50 (SW-620; [16]) of 81.3 nM. It also gave a CC50 (SW-620; [17]) greater than 100 µM, a TGI (SW-620; read-out: Log10TGI (converted)) of 12.9 µM and a GI50 (RXF 393; [16]) of 229 nM. The CC50 (RXF 393; [17]) was greater than 100 µM, the TGI (RXF 393; read-out: Log10TGI (converted)) was 1820 nM and the Activity (Mus musculus [9]) was “Non-toxic”. The GI50 (CAKI-1; [16]) was 302 nM, the CC50 (CAKI-1; [17]) was greater than 100 µM and the TGI (CAKI-1; read-out: Log10TGI (converted)) was 2140 nM. For the same molecule, the IC50 (WiDr) was 910 nM, the IC50 [10] was 550 nM and the T/C [11] was “<=42%”. The IC50 [12] was 660 nM, the IC50 [13] was 690 nM and the Activity (Mus musculus [14]) was “Non-toxic”. It also gave an IC50 (JVM-2) of 190 nM, a GI50 [15, 16] of 427 nM and a CC50 [15, 17] greater than 100 µM. The TGI ([15]; read-out: Log10TGI (converted)) was 4.68 µM, the GI50 (M14; [16]) was 229 nM and the CC50 (M14; [17]) was greater than 100 µM. For the same molecule, the TGI (M14; read-out: Log10TGI (converted)) was 13.8 µM.
